Results from ChEMBL document CHEMBL1122398, “Some biological properties of the impure dichloride salt of tetrakis[p-(dimethylamino)phenyl]ethylene and a pinacolone” (1983).
Where “and” joins values, the source holds several entries; their conditions need not be identical. Equal entries are not always repeated.

Key:
Mus musculus [1] = assay: Tested for anti-lymphosarcoma in mice at the dose of 10 mg/kg; format: functional
In short: (§1)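 Groups of five female C3H mice received 7.5×10^6 Gardner lymphosarcoma (6C3 HED) cells per mouse intraperitoneally. Starting 1 day later, mice were dosed subcutaneously on the lower back once daily for 5 days, with test material in saline or 10% (CH₃)₂SO. Control mice received vehicle only. Read-outs were average survival in days and the number of mice surviving 50 days.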

Mus musculus [2] = assay: Tested for anti-lymphosarcoma activity in mice at the dose of 5 mg/kg by determining average survivals
Mus musculus [3] = assay: Number of mice with 50-day survival period in control group at a dose of 10 mg/Kg tested out of 5 mice treated; format: functional; in short: as §1
Mus musculus [4] = assay: Tested for average survival days in control mice at a dose of 10 mg/Kg; format: functional; in short: as §1
Mus musculus [5] = assay: Tested for average survival days in control mice at a dose of 5 mg/Kg; format: functional; in short: as §1
Mus musculus [6] = assay: Number of mice with 50-day survival period after treating with 5 mg/Kg of compound out of 5 tested; format: functional; in short: as §1
Mus musculus [7] = assay: Number of mice with 50-day survival period after treating with 10 mg/Kg of compound out of 5 tested; format: functional; in short: as §1
Mus musculus [8] = assay: Number of mice with 50-day survival period in control group at a dose of 5 mg/Kg tested out of 5 mice treated; format: functional; in short: as §1
Mus musculus [9] = species on record: Mus musculus; assay: Tested for anti-lymphosarcoma activity in mice (control) with 50-day survival period out of 5 tested; format: functional; in short: as §1
Mus musculus [10] = species on record: Mus musculus; assay: Tested for average survival days in mice (control); format: functional; in short: as §1
Mus musculus [11] = assay: Tested for anti-lymphosarcoma activity in mice at the dose of 10 mg/kg by determining average survivals; format: functional; in short: as §1

CN(C)c1ccc(C(=C(c2ccc(N(C)C)cc2)c2ccc(N(C)C)cc2)c2ccc(N(C)C)cc2)cc1
Average survival (Mus musculus [1]): 37.6 days | Average survival (Mus musculus [2]): 21.5 days | No. of survivals (Mus musculus [3]): 0 | Average survival (Mus musculus [4]): 14.8 days | Average survival (Mus musculus [5]): 14.8 days | No. of survivals (Mus musculus [6]): 1 | No. of survivals (Mus musculus [7]): 4 | No. of survivals (Mus musculus [8]): 0

CN(C)c1ccc(C(=C2C=CC(=[N+](C)C)C=C2)C(c2ccc(N(C)C)cc2)c2ccc(N(C)C)cc2)cc1
Average survival (Mus musculus [2]): 13.2 days | No. of survivals (Mus musculus [9]): 0 | Average survival (Mus musculus [10]): 12.2 days | No. of survivals (Mus musculus [7]): 0

CN(C)c1ccc(C(=C2C=CC(=[N+](C)C)C=C2)C(=C2C=CC(=[N+](C)C)C=C2)c2ccc(N(C)C)cc2)cc1
Average survival (Mus musculus [11]): 37.6 days and 42.8 days | Average survival (Mus musculus [10]): 14.8 days and 23 days | No. of survivals (Mus musculus [7]): 4
